Casp6 inh = caspase-6 (human) enzyme inhibition; P55212; purified caspase-6, Z-VEID-R110 cleavage fluorescence; inhibition, % at 12.5 µM; actives 0.53% (n = 350,000); AID 686996;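 active = mean inhibition across replicates at least about 35%, with every replicate also reaching that limit, limit read from the data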;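 note: 0% = median of neutral control wells and 100% = no fluorescence left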
Target sequence (P55212 24-179 limits assumed): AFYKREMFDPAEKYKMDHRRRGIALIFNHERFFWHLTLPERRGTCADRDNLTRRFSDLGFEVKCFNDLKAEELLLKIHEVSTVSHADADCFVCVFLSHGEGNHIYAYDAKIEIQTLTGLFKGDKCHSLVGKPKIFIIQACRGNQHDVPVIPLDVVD
Target sequence (P55212 194-293 limits assumed): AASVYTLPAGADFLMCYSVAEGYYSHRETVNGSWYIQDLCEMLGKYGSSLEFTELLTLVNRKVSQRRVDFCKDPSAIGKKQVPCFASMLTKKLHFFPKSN
DENV2 CPE = inhibitors of DENV2 cytopathic effect | actives 1.7% (n = 350,000) | DENV2-infected cells, cytopathic effect rescue, plate reader | AID 651640 | CPE inhibition, % at 9.99 µM; in the data active = CPE inhibition above about 20%, passing the limit was not always enough; tested in BHK-21 cells;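 note: 0% = median of neutral control wells and 100% = median of positive control wells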
FN deposition inh = fibronectin deposition inhibition | AH1F fibroblasts, Alexa488-fibronectin deposition fluorescence, overnight | inhibition, % at 12.6 µM | actives 0.086% (n = 350,000);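 active = mean inhibition across replicates of 30% or more, regardless of how many single replicates reach that level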;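 note: positive control wells lacked labelled fibronectin entirely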
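Assay system: AH1F fibroblasts / Quantity: 10000 cells per well / Medium: DMEM plus 2% serum, read in PBS / Reagent: labelled fibronectin 24 nM / Dosing: single dose, pinned / Times: 1 h cell attachment, overnight exposure to compound and label / Signal: fluorescence, ex 485 nm, em 525 nm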
CaV13 FRET inh = Disruptors of the CACNA1D IQ motif to Ca2+-dependent inactivation inhibitor domain association, primary screening, Förster resonance energy transfer in intact living … | HEK cells, CFP/YFP FRET ICDI-IQ, plate reader, 10 min; percent FRET-ratio fall versus neutral wells | inhibition, % at 12.3 µM | actives 0.098% (n = 340,000);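 active = mean replicate inhibition of at least 30% and at least 1% of replicates passing that level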;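 note: 0% = median of the neutral control wells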
XiGFP reactiv = reactivates the inactive X chromosome in mouse fibroblasts; XiGFP mouse fibroblasts, % GFP-positive cells imaging, 3 d; cells co-treated with 5-aza-dC sensitizer; scaled so ellipticine positive control = 100%; activation, % at 7.58 µM; actives 0.055% (n = 360,000); AID 743238;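 active = mean normalized replicate activation at least 10% and every replicate at or above 10%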;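 note: 0% = median of on-plate neutral control wells and 100% = ellipticine 6 µM median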
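Schedule: 3 d treatment, 15 min room-temperature fixation; system: 68-5-11 XiGFP fibroblast line; buffer or medium: DMEM plus 5-aza-dC sensitizer; control set: ellipticine 6 µM positive control; compound: one concentration, pinned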
The depositor's hits bear a star; ? = inconclusive; . = no result shown; ! = a repeat was not active. Hits are enriched below; roughly 2% of the tested compounds scored in any of these assays.

SMILES	Casp6 inh	DENV2 CPE	FN deposition inh	CaV13 FRET inh	XiGFP reactiv
O=C1c2ccccc2C(=O)c2c1cccc2N1CCCC1	5	8	4	-1	0
O=C(CN1CCN(S(=O)(=O)c2ccc(Br)cc2)CC1)c1ccc(O)c(O)c1	55*	-1	6	-16	0
C/C(=N\NC(=O)c1ccccc1O)c1ccc(NC(=O)Cc2ccccc2)cc1	36*	?	-3	-6	0
CC1(C(=O)NCc2cccs2)Cc2c(-c3cccc(C(F)(F)F)c3)ccnc2O1 (stereo not drawn)	7	27*	9	-5	0
COc1ccc(-c2cc(C(=O)NCCCN3CCCC3=O)c3ccccc3n2)cc1	-145	58*	7	-3	0
Brc1ccc2cccnc2c1	.	.	.	-4	.
CC(C)c1onc(C(=O)N2CCN(Cc3ccccc3)CC2)c1[N+](=O)[O-]	0	168*	9	7	0
O=C(/C=C/c1cccs1)Nc1scc(-c2ccccc2)c1C(=O)O	54*	1	1	-3	0
O=C(COC(=O)/C=C/c1ccco1)NCc1ccco1	60*	-3	-13	-20	0
COc1ccc(CNC(=O)Nc2ccc3c(c2)c(=O)n(C)n3Cc2cc(C)cc(C)c2)cc1	2	32*	5	-5	0
CO[C@@H](C(=O)N(C)C[C@@H]1OCc2ccccc2-c2ccccc2C(=O)N([C@@H](C)CO)C[C@H]1C)c1ccccc1	1	1	-5	.	0
N#CC1=C(N)OC2=C(C(=O)CCC2)C1c1cc2c(cc1Br)OCO2 (stereo not drawn)	3	-2	-7	60*	0
CNC[C@H]1Oc2c(NS(C)(=O)=O)cccc2C(=O)N([C@@H](C)CO)C[C@@H]1C	2	0	.	.	0
COc1ccc(CN(C)C[C@H]2OCCCC[C@H](C)Oc3ccc(NS(=O)(=O)c4cn(C)cn4)cc3C(=O)N([C@@H](C)CO)C[C@H]2C)cc1	1	6	.	.	-1
CCc1ccccc1NC(=O)CSc1ccsc1[N+](=O)[O-]	.	.	-8	-2	0
Cc1ccc(NC(=O)/C=C/c2ccc([N+](=O)[O-])s2)c(C)c1	-2	0	0	-16	37*
O=C(C[C@@H]1CC[C@H](NC(=O)c2cccc(F)c2)[C@@H](CO)O1)Nc1nccs1	3	3	-6	.	0
Cc1cc(O)c(C(=O)/C=C/c2cccc([N+](=O)[O-])c2)c(=O)o1	-1	-10	-1	-17	0
O=C(Nc1ccccc1)N1C[C@H]2[C@@H](c3ccccc31)[C@H](CO)N2C(=O)Cc1ccccn1	-1	2	.	.	0
O=C(C1CC1)N1CC[C@@H]2[C@H]1c1cc(C#Cc3ccc(F)cc3)ccc1N[C@@H]2CO	.	27*	11	.	0
C[C@@H]1CN([C@@H](C)CO)C(=O)c2cc(C3=CCCCC3)cnc2O[C@@H]1CN(C)S(C)(=O)=O	.	.	.	.	-1
Cc1cn([C@H]2C=C[C@@H](CO)O2)c(=O)[nH]c1=O	5	29*!	-1	-5	0
O=C1C=CC(=O)N1Cc1ccncc1	1	15	-6	-4	0
CC(=O)NC1C(=O)N(CCN2CCOCC2)c2ccc(F)cc21 (stereo not drawn)	52*	7	-2	-4	0
COC(=O)c1c(NC(=O)CC2Sc3ccc(C(F)(F)F)cc3NC2=O)sc(C)c1C (stereo not drawn)	-3	25*	0	-5	0
O=c1ccc2ccccc2c2ccccc12	-2	-11	10	-9	0
C(=C\c1ccc(C2[C@H]3CNC[C@@H]2N3Cc2cncnc2)cc1)/c1ccccc1 (stereo partly drawn)	.	-1	-10	.	0
CCCNC(=O)Nc1ccc2c(c1)C(=O)N(C)C[C@H](OC)[C@H](C)CN(Cc1cncnc1)[C@H](C)CO2	1	53*	4	.	0

High-throughput results (PubChem)
